IC50 and Activity data for twelve compounds are collected here from ChEMBL document CHEMBL1129414, “Synthesis and cytotoxic and antitumor activity of esters in the 1,2-dihydroxy-1,2-dihydroacronycine series” (J Med Chem, 1996).

A word on the IC50: it is the concentration at which inhibition is half-maximal. Low values mean greater potency, high ones weaker potency.

For one experiment, the system named is L1210. In words: Compound was tested in vitro for cytotoxicity on L1210 leukemic cells by using MTT assay. Type of experiment: functional, cell-based. The note with it: Mus musculus. A digest of the protocol:
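L1210 cells were grown in RPMI 1640 with 10% fetal calf serum, 2 mM L-glutamine and 10 mM HEPES (pH 7.4). Cells were exposed for 48 h to nine serial drug dilutions in triplicate, and viability was read by MTT. IC50 is the concentration halving optical density versus untreated controls, given as mean ± SEM of at least 3 independent experiments.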

The test system of experiment [1] is P388. Kind of experiment: Compound was tested for antitumor activity against P388 leukemia cells at the dose of 25 mg/kg ip. In kind it is functional, Mus musculus.
The test system of experiment [2] is MC-38. In words: Compound was tested for antitumor activity against colon 38 adenocarcinoma cells at the dose of 12.5 mg/kg ip. Type of experiment: functional, Mus musculus.
In experiment [3] the test system is P388. Kind of experiment: Compound was tested for antitumor activity against P388 leukemia cells at the dose of 25 mg/kg iv. In kind it is functional, Mus musculus.
Experiment [4] relates to MC-38. In words: Compound was tested for antitumor activity against colon 38 adenocarcinoma cells at the dose of 6.25 mg/kg ip. In kind it is functional, Mus musculus.
Experiment [5] concerns P388. Kind of experiment: Compound was tested for antitumor activity against P388 leukemia cells at the dose of 12.5 mg/kg ip. The note with it: Mus musculus.
Experiment [6] relates to P388. In words: Compound was tested for antitumor activity against P388 leukemia cells at the dose of 12.5 mg/kg ip. Type of experiment: functional, Mus musculus.
The test system of experiment [7] is P388. In words: Compound was tested for antitumor activity against P388 leukemia cells at the dose of 200 mg/kg ip. In kind it is functional, Mus musculus.
Experiment [8] relates to MC-38. In words: Compound was tested for antitumor activity against colon 38 adenocarcinoma cells at the dose of 200 mg/kg ip. Type of experiment: functional, Mus musculus.
The test system of experiment [9] is P388. Kind of experiment: Compound was tested for antitumor activity against P388 leukemia cells at the dose of 50 mg/kg ip. Type of experiment: functional, Mus musculus.

As for `Cn1c2ccccc2c(=O)c2ccc3c(c21)[C@@H](O)[C@@H](O)C(C)(C)O3`, the IC50 in the experiment on L1210 is greater than 50 µM. Consider `COc1cc2c(c3c1c(=O)c1ccccc1n3C)[C@@H](OC(C)=O)[C@@H](OC(C)=O)C(C)(C)O2`, for which the Activity with P388 [1] came to 289%; in the experiment on MC-38 [2] it was 0%; with P388 [3] it was 220%. Moreover, in the experiment with L1210, it took 5.8 µM to reach half-maximal inhibition (IC50). As for `COc1cc2c(c3c1c(=O)c1ccccc1n3C)[C@H]1OC(=O)O[C@H]1C(C)(C)O2`, the Activity turned out to be 68% with MC-38 [4] and 202% in the experiment on P388 [5]. Also, inhibition in the experiment with L1210 was half-maximal at 0.32 µM (IC50).

In turn, `Cn1c2ccccc2c(=O)c2ccc3c(c21)[C@H]1OC(=O)O[C@H]1C(C)(C)O3` gave an IC50 in the experiment on L1210 greater than 50 µM. As to `COc1cc2c(c3c1c(=O)c1ccccc1n3C)[C@@H](O)[C@@H](OC(=O)c1ccccc1)C(C)(C)O2`, the results for the Activity in the experiment on P388 [6] and in the experiment on MC-38 [4] were 258% and 18%, respectively. In addition, the IC50 with L1210 came out at 7.1 µM. `COc1cc2c(c3c1c(=O)c1ccccc1n3C)[C@@H](O)[C@@H](O)C(C)(C)O2` came in with an IC50 in the experiment on L1210 of 80.6 µM. Regarding `Cn1c2ccccc2c(=O)c2ccc3c(c21)C=CC(C)(C)O3`, in the experiment with L1210, half-maximal inhibition (IC50) was put at 29.7 µM. Regarding `COc1cc2c(c3c1c(=O)c1ccccc1n3C)CCC(C)(C)O2` [DIHYDROACRONYCINE], it took 34.3 µM to reach half-maximal inhibition in the experiment on L1210 (IC50).

With `COc1cc2c(c3c1c(=O)c1ccccc1n3C)C=CC(C)(C)O2` [ACRONINE], the Activity was found to be 125% in the experiment with P388 [7] and 4% with MC-38 [8]. In the experiment on L1210, this compound registered an IC50 of 24.1 µM. Consider `COc1cc2c(c3c1c(=O)c1ccccc1n3C)[C@@H](OC(C)=O)[C@@H](OC(=O)c1ccccc1)C(C)(C)O2`, for which the Activity with MC-38 [2] was 13%; in the experiment on P388 [9], 201%. In addition, the IC50 in the experiment on L1210 is 5 µM. In turn, `CC(=O)O[C@@H]1c2c(ccc3c(=O)c4ccccc4n(C)c23)OC(C)(C)[C@@H]1OC(C)=O` gave an IC50 with L1210 greater than 50 µM. The same measure, in the same setting: then `COc1cc2c(c3c1c(=O)c1ccccc1n3C)[C@@H](O)[C@@H](OC(C)=O)C(C)(C)O2`, with 8.9 µM.
